Activity calls are given as the source filed them. No cut-off for these calls is given here.
Legend:
HT-29 [1] = assay: Downregulation of VEGF gene expression in human HT-29 cells assessed as VEGF mRNA level at 10 nM after 48 hrs by RT-PCR method (reference value: 100%); format: functional
How it was run: (§1)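 HT-29 cells were taken at 70–80% confluence and seeded at 1.5 x 10^5 per well. After 24 h they were exposed to compound for 48 h. Total RNA was isolated and TaqMan RT-qPCR run for VEGF-A, c-MYC and hTERT, normalized to β-actin. Expression is given as percent of DMSO control, with at least three measurements and one-sample t-tests.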

HT-29 [2] = assay: Inhibition of VEGF protein secretion in human HT-29 cells assessed as VEGF protein level at 10 nM after 48 hrs by ELISA (reference value: 100%); format: functional; parameters: scale not given: the % may be the effect or the level left
HT-29 [3] = assay: Downregulation of c-Myc gene expression in human HT-29 cells assessed as c-Myc mRNA level at 10 nM after 48 hrs by RT-PCR method (reference value: 100%); format: functional; how it was run: as §1
HEK293 = assay: Antiproliferative activity against HEK293 cells after 2 days by MTT assay; format: ADME, cell-based; conditions: Homo sapiens, HEK293, 48 h
A549 [4] = assay: Cell cycle arrest in human A549 cells assessed as accumulation at G0/G1 phase at 15 nM after 24 hrs by propidium iodide staining based flow cytometry (reference value: 73 +/- 3%); format: functional
How it was run: (§2)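 A549 cells maintained in DMEM (1 g/L glucose, 2 mM glutamine, penicillin/streptomycin/amphotericin B, 10% FBS) and treated for 24 h. Cells were then fixed, RNase-treated and stained with propidium iodide. DNA content was measured by flow cytometry to give cell-cycle phase distribution, including a sub-G1 peak. Data are means (±SD) of two experiments.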

HT-29 [5] = assay: Antiproliferative activity against human HT-29 cells after 2 days by MTT assay; format: functional, cell-based; conditions: HT-29, 48 h
A549 [6] = assay: Cell cycle arrest in human A549 cells assessed as accumulation at G2/M phase at 15 nM after 24 hrs by propidium iodide staining based flow cytometry (reference value: 11 +/- 4%); format: functional; how it was run: as §2
A549 [7] = assay: Cell cycle arrest in human A549 cells assessed as accumulation at G2/M phase at 0.5 times antiproliferative IC50 after 24 hrs by propidium iodide staining based flow cytometry; format: functional; how it was run: as §2
MCF7 = assay: Antiproliferative activity against human MCF7 cells after 2 days by MTT assay; format: functional, cell-based; conditions: MCF7, 48 h
A549 [8] = assay: Antiproliferative activity against human A549 cells after 2 days by MTT assay; format: functional, cell-based; conditions: A549, 48 h
HT-29 [9] = assay: Downregulation of hTERT gene expression in human HT-29 cells assessed as hTERT mRNA level at 10 nM after 48 hrs by RT-PCR method (reference value: 100%); format: functional; how it was run: as §1
A549 [10] = assay: Cell cycle arrest in human A549 cells assessed as accumulation at sub-G0 phase at 15 nM after 24 hrs by propidium iodide staining based flow cytometry (reference value: 2 +/- 1%); format: functional; how it was run: as §2
A549 [11] = assay: Cell cycle arrest in human A549 cells assessed as accumulation at S phase at 15 nM after 24 hrs by propidium iodide staining based flow cytometry (reference value: 15 +/- 6%); format: functional; how it was run: as §2
A549 [12] = assay: Cell cycle arrest in human A549 cells assessed as accumulation at G2/M phase at 50 nM after 24 hrs by propidium iodide staining based flow cytometry (reference value: 11 +/- 4%); format: functional; how it was run: as §2
A549 [13] = assay: Cell cycle arrest in human A549 cells assessed as accumulation at sub-G0 phase at 50 nM after 24 hrs by propidium iodide staining based flow cytometry (reference value: 2 +/- 1%); format: functional; how it was run: as §2
A549 [14] = assay: Cell cycle arrest in human A549 cells assessed as accumulation at S phase at 50 nM after 24 hrs by propidium iodide staining based flow cytometry (reference value: 15 +/- 6%); format: functional; how it was run: as §2
A549 [15] = assay: Cell cycle arrest in human A549 cells assessed as accumulation at G0/G1 phase at 50 nM after 24 hrs by propidium iodide staining based flow cytometry (reference value: 73 +/- 3%); format: functional; how it was run: as §2
HT-29 [16] = assay: Downregulation of VEGF gene expression in human HT-29 cells assessed as VEGF mRNA level at 3 nM after 48 hrs by RT-PCR method (reference value: 100%); format: functional
How it was run: (§3)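 HT-29 cells (1.5 x 10^5 per well, six-well plate) seeded 24 h, then exposed 48 h with DMSO control; total RNA extracted, target mRNA quantified by TaqMan RT-qPCR, normalized to β-actin, expressed as percentage of control. At least three measurements; one-sample t-tests.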

A549 [17] = assay: Cell cycle arrest in human A549 cells assessed as accumulation at G2/M phase at antiproliferative IC50 after 24 hrs by propidium iodide staining based flow cytometry; format: functional
How it was run: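 A549 cells kept in DMEM (1 g/L glucose, 2 mM glutamine, antibiotics, amphotericin B, 10% FBS), treated 24 h with compound from 10 mM DMSO stock; fixed, RNase-treated, stained with propidium iodide, DNA content read by flow cytometry for phase distribution. Average (±SD) of two experiments.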

HT-29 [18] = assay: Downregulation of hTERT gene expression in human HT-29 cells assessed as hTERT mRNA level at 3 nM after 48 hrs by RT-PCR method (reference value: 100%); format: functional; how it was run: as §3
HT-29 [19] = assay: Downregulation of c-Myc gene expression in human HT-29 cells assessed as c-Myc mRNA level at 3 nM after 48 hrs by RT-PCR method (reference value: 100%); format: functional; how it was run: as §3
HT-29 [20] = assay: Inhibition of VEGF protein secretion in human HT-29 cells assessed as VEGF protein level at 3 nM after 48 hrs by ELISA (reference value: 100%); format: functional; parameters: scale not given: the % may be the effect or the level left
How it was run: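 HT-29 cells (1.5 x 10^5 per well, six-well plate) seeded 24 h, then treated 48 h with DMSO control; secreted VEGF in culture supernatant measured by human VEGF ELISA kit, expressed as percentage of control. At least three measurements.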

HT-29 [21] = assay: Downregulation of c-Myc gene expression in human HT-29 cells assessed as c-Myc mRNA level at […] after 48 hrs by RT-PCR method (reference value: 100%); format: functional
HT-29 [22] = assay: Downregulation of hTERT gene expression in human HT-29 cells assessed as hTERT mRNA level at […] after 48 hrs by RT-PCR method (reference value: 100%); format: functional
HT-29 [23] = assay: Inhibition of VEGF protein secretion in human HT-29 cells assessed as VEGF protein level at […] after 48 hrs by ELISA (reference value: 100%); format: functional; parameters: scale not given: the % may be the effect or the level left
A549 [24] = assay: Cell cycle arrest in human A549 cells assessed as accumulation at G2/M phase at 3 nM after 24 hrs by propidium iodide staining based flow cytometry; format: functional; how it was run: as §2
HT-29 [25] = assay: Downregulation of VEGF gene expression in human HT-29 cells assessed as VEGF mRNA level at […] after 48 hrs by RT-PCR method (reference value: 100%); format: functional

| IC50 (HT-29 [5]) [nM] | IC50 (MCF7) [nM] | IC50 (A549 [8]) [nM] | Structure (SMILES) | IC50 (HEK293) [nM] | Activity (A549 [4]) [%] | Activity (A549 [6]) [%] | Activity (A549 [10]) [%] | Activity (A549 [11]) [%] | also measured |
| --- | --- | --- | --- | --- | --- | --- | --- | --- | --- |
| 13.7 | 16.4 | 26 | COc1cc2c(c(OC)c1OC)-c1ccc(OC)c(=O)cc1[C@@H](NC(=O)CBr)CC2 | 14.4 | 25 | 53 | 3 | 19 | Activity (HT-29 [1]): 44%; Activity (HT-29 [2]): 100%; Activity (HT-29 [3]): 35%; Activity (A549 [7]): Active; Activity (HT-29 [9]): 79% |
| 9 | 31 | 8.8 | COc1cc2c(c(OC)c1OC)-c1ccc(OC)c(=O)cc1[C@@H](NC(=O)c1ccc(C)cc1)CC2 | 16.1 |  |  |  |  | Activity (A549 [12]): 16%; Activity (A549 [13]): 13%; Activity (A549 [14]): 26%; Activity (A549 [15]): 44% |
| 10 | 4.1 | 31 | COc1cc2c(c(OC)c1OC)-c1ccc(OC)c(=O)cc1[C@@H](NC(=O)CI)CC2 | 19 |  |  |  |  | Activity (HT-29 [1]): 42%; Activity (HT-29 [2]): 89%; Activity (HT-29 [3]): 42%; Activity (HT-29 [9]): 59% |
| 4.6 | 29 | 12.3 | COc1cc2c(c(OC)c1OC)-c1ccc(OC)c(=O)cc1[C@@H](NC(=O)CCl)CC2 | 4.56 | 22 | 55 | 2 | 20 | Activity (HT-29 [16]): 76%; Activity (A549 [17]): Active; Activity (HT-29 [18]): 66%; Activity (HT-29 [19]): 74%; Activity (HT-29 [20]): 100% |
| 8.7 | 9 | 19.4 | COc1cc2c(c(OC)c1OC)-c1ccc(OC)c(=O)cc1[C@@H](NC(=O)CC1CCCCC1)CC2 | 10.5 |  |  |  |  |  |
| 2.3 | 4.5 | 13 | COc1cc2c(c(OC)c1OC)-c1ccc(OC)c(=O)cc1[C@@H](NC(=O)c1ccccc1Cl)CC2 | 5.93 | 11 | 55 | 3 | 26 | Activity (HT-29 [21]): 38%; Activity (HT-29 [22]): 54%; Activity (HT-29 [23]): 54%; Activity (A549 [24]): Active; Activity (HT-29 [25]): 32% |

| Structure (SMILES) | IC50 (HT-29 [5]) [nM] | IC50 (MCF7) [nM] | IC50 (A549 [8]) [nM] | IC50 (HEK293) [nM] | Activity (A549 [4]) [%] | Activity (A549 [6]) [%] | Activity (A549 [10]) [%] | Activity (A549 [11]) [%] | also measured |
| --- | --- | --- | --- | --- | --- | --- | --- | --- | --- |
| COc1cc2c(c(OC)c1OC)-c1ccc(OC)c(=O)cc1[C@@H](NC(=O)c1ccccc1)CC2 | 8.1 | 5 | 10 | 13 |  |  |  |  | Activity (A549 [12]): 40%; Activity (A549 [13]): 4%; Activity (A549 [14]): 28%; Activity (A549 [15]): 29% |
